In ChEMBL document CHEMBL1944570, “Discovery of 4''-ether linked azithromycin-quinolone hybrid series: influence of the central linker on the antibacterial activity” (ACS Med Chem Lett, 2011) one finds MIC and IC50 data, which are given here for 5 compounds.

The subject of test [1] is Staphylococcus aureus. Description: Antibacterial activity against ciprofloxacin-resistant Staphylococcus aureus by agar microdilution method. The format is functional. In short, it runs like this: (§1)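 MIC by agar microdilution following NCCLS standards; strains drawn from the PLIVA Research Institute culture collection. MIC reported in μg/mL.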
Test [2] concerns Staphylococcus aureus. The experiment in a line: Antibacterial activity against erythromycin-susceptible Staphylococcus aureus by agar microdilution method. The class given is functional. In outline: (§2)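 Agar microdilution MIC per NCCLS standards against strains from the Pliva Research Institute culture collection; values in µg/mL. Panel included erythromycin-susceptible strains and strains with inducible or constitutive MLS resistance.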

In test [3] the test system is Staphylococcus aureus. The experiment in a line: Antibacterial activity against Staphylococcus aureus with inducible resistance to MLS by agar microdilution method. The format is functional. In short, it runs like this: as §1
The subject of test [4] is Staphylococcus aureus. Description: Antibacterial activity against constitutive MLS resistant Staphylococcus aureus by agar microdilution method. The class given is functional. In short, it runs like this:
as §1

Test [5] concerns Staphylococcus aureus. Description: Antibacterial activity against efflux mediated macrolide resistant Staphylococcus aureus by agar microdilution method. The class given is functional. In outline:
as §1

In test [6] the test system is Streptococcus pneumoniae. The experiment in a line: Antibacterial activity against erythromycin-susceptible Streptococcus pneumoniae by agar microdilution method. The class given is functional. In outline:
as §1

In test [7] the test system is Streptococcus pneumoniae. Description: Antibacterial activity against constitutive MLS resistant Streptococcus pneumoniae by agar microdilution method. The format is functional. In outline: as §1
Test [8] relates to Streptococcus pneumoniae. Description: Antibacterial activity against efflux mediated macrolide resistant Streptococcus pneumoniae by agar microdilution method. The class given is functional. In outline: as §1
Test [9] concerns Streptococcus pyogenes. Description: Antibacterial activity against erythromycin-susceptible Streptococcus pyogenes by agar microdilution method. The class given is functional. In short, it runs like this:
as §1

Test [10] relates to Streptococcus pyogenes. Description: Antibacterial activity against Streptococcus pyogenes with inducible resistance to MLS by agar microdilution method. The class given is functional. In short, it runs like this:
as §1

The subject of test [11] is Streptococcus pyogenes. The experiment in a line: Antibacterial activity against constitutive MLS resistant Streptococcus pyogenes by agar microdilution method. The format is functional. In outline: as §1
Test [12] relates to Streptococcus pyogenes. Description: Antibacterial activity against efflux mediated macrolide resistant Streptococcus pyogenes by agar microdilution method. The class given is functional. In short, it runs like this: as §1
Test [13] concerns Haemophilus influenzae. Description: Antibacterial activity against Haemophilus influenzae B0529 by agar microdilution method. The class given is functional. In short, it runs like this: as §2
In test [14] the test system is Moraxella catarrhalis. The experiment in a line: Antibacterial activity against Moraxella catarrhalis by agar microdilution method. The format is functional. In short, it runs like this: as §2
Test [15] in a line: Inhibition of protein synthesis using Escherichia coli S30 extracts preincubated for 10 mins measured after 50 mins by luciferase reporter gene assay. The class given is functional. (In general: In a reporter assay the amount or activity of a reporter protein is the signal.)
Test [16] is described as follows: Inhibition of Escherichia coli DNA gyrase-mediated supercoiling of relaxed pBR322 DNA.
Test [17] is described as follows: Inhibition of Escherichia coli topoisomerase 4-mediated relaxation of supercoiled pBR322 DNA.

The structures appear in SMILES notation. Values after ≈ are worked out from the molar mass of the structure shown.

`CC[C@H]1OC(=O)[C@H](C)[C@@H](O[C@H]2C[C@@](C)(OC)[C@@H](OCCNCCNc3cc4c(cc3F)c(=O)c(C(=O)O)cn4C3CC3)[C@H](C)O2)[C@H](C)[C@@H](O[C@@H]2O[C@H](C)C[C@H](N(C)C)[C@H]2O)[C@](C)(O)C[C@@H](C)CN(C)[C@H](C)[C@H]2OC(=O)O[C@@]21C`: the MIC was no less than 64 mg/L in [1]; 4 mg/L (≈ 3.62 µM) in test [2]; 64 mg/L (≈ 57.8 µM) in test [3]; greater than 64 mg/L in test [4]; 4 mg/L (≈ 3.62 µM) in test [5]; no more than 0.125 mg/L in test [6]. Also, the MIC in test [7] is 64 mg/L (≈ 57.8 µM); in test [8], 0.25 mg/L (≈ 0.226 µM); in test [9], no more than 0.125 mg/L; in test [10] it was 0.25 mg/L (≈ 0.226 µM); in [11], 8 mg/L (≈ 7.23 µM); in test [12], 4 mg/L (≈ 3.62 µM). Also, the MIC amounted to 4 mg/L (≈ 3.62 µM) in [13] and 0.5 mg/L (≈ 0.452 µM) in [14].
`CC[C@H]1OC(=O)[C@H](C)[C@@H](O[C@H]2C[C@@](C)(OC)[C@@H](OCCCC(=O)NCCOCCNc3cc4c(cc3F)c(=O)c(C(=O)O)cn4C3CC3)[C@H](C)O2)[C@H](C)[C@@H](O[C@@H]2O[C@H](C)C[C@H](N(C)C)[C@H]2O)[C@](C)(O)C[C@@H](C)CN(C)[C@H](C)[C@@H](O)[C@]1(C)O`: the MIC is no less than 64 mg/L in test [1]; 16 mg/L (≈ 13.7 µM) in test [2]; 64 mg/L (≈ 54.9 µM) in [3]; 64 mg/L (≈ 54.9 µM) in test [4]; 32 mg/L (≈ 27.4 µM) in test [5]; 0.5 mg/L (≈ 0.429 µM) in test [6]. In addition, the MIC in test [7] worked out at 8 mg/L (≈ 6.86 µM); in test [8], 0.25 mg/L (≈ 0.214 µM); in test [9], 0.25 mg/L (≈ 0.214 µM); in test [10], 0.25 mg/L (≈ 0.214 µM); in test [11], 4 mg/L (≈ 3.43 µM); in test [12], 2 mg/L (≈ 1.71 µM). Besides, the values for the MIC in test [13] and in test [14] were 16 mg/L (≈ 13.7 µM) and 8 mg/L (≈ 6.86 µM), respectively.
For the compound `CC[C@H]1OC(=O)[C@H](C)[C@@H](O[C@H]2C[C@@](C)(OC)[C@@H](OCCNCCNc3cc4c(=O)c(C(=O)O)cn(C5CC5)c4cc3Cl)[C@H](C)O2)[C@H](C)[C@@H](O[C@@H]2O[C@H](C)C[C@H](N(C)C)[C@H]2O)[C@](C)(O)C[C@@H](C)CN(C)[C@H](C)[C@@H](O)[C@]1(C)O`, the MIC was no less than 64 mg/L in test [1]; 4 mg/L (≈ 3.65 µM) in test [2]; 64 mg/L (≈ 58.4 µM) in test [3]; greater than 64 mg/L in test [4]; 8 mg/L (≈ 7.29 µM) in test [5]; no more than 0.125 mg/L in test [6]. The MIC in [7] was 64 mg/L (≈ 58.4 µM); in test [8] it was 0.25 mg/L (≈ 0.228 µM); in test [9], no more than 0.125 mg/L; in [10], 1 mg/L (≈ 0.912 µM); in test [11], 16 mg/L (≈ 14.6 µM); in [12], 8 mg/L (≈ 7.29 µM). In addition, the MIC in test [13] was 2 mg/L (≈ 1.82 µM); in test [14], 0.5 mg/L (≈ 0.456 µM).
Regarding `CC[C@H]1OC(=O)[C@H](C)[C@@H](O[C@H]2C[C@@](C)(OC)[C@@H](OCCCC(=O)NCCNc3cc4c(=O)c(C(=O)O)cn(C5CC5)c4cc3Cl)[C@H](C)O2)[C@H](C)[C@@H](O[C@@H]2O[C@H](C)C[C@H](N(C)C)[C@H]2O)[C@](C)(O)C[C@@H](C)CN(C)[C@H](C)[C@@H](O)[C@]1(C)O`, the MIC in test [1] is no less than 64 mg/L; in test [2], 4 mg/L (≈ 3.51 µM); in [3], 32 mg/L (≈ 28.1 µM); in test [4], 64 mg/L (≈ 56.2 µM); in test [5], 4 mg/L (≈ 3.51 µM); in test [6], 0.5 mg/L (≈ 0.439 µM). For the same compound, the MIC in test [7] was 0.5 mg/L (≈ 0.439 µM); in test [8] it was no more than 0.125 mg/L; in test [9], no more than 0.125 mg/L; in test [10] it was 0.25 mg/L (≈ 0.22 µM); in test [11], 2 mg/L (≈ 1.76 µM); in test [12], 2 mg/L (≈ 1.76 µM). In addition, the MIC in test [13] worked out at 8 mg/L (≈ 7.02 µM); in test [14], 4 mg/L (≈ 3.51 µM).
As to `O=C(O)c1cn(C2CC2)c2cc(N3CCNCC3)c(F)cc2c1=O` [CIPROFLOXACIN], the MIC in test [1] was no less than 64 mg/L; in test [3] it was no more than 0.125 mg/L; in test [5] it was no more than 0.125 mg/L; in test [6], no more than 0.125 mg/L; in test [7], 0.25 mg/L (≈ 0.754 µM); in test [8], 0.25 mg/L (≈ 0.754 µM). The MIC in [9] was 2 mg/L (≈ 6.04 µM); in test [10], 0.25 mg/L (≈ 0.754 µM); in test [11], 0.5 mg/L (≈ 1.51 µM); in test [12], no more than 0.125 mg/L; in test [13], no more than 0.125 mg/L; in [14], 0.125 mg/L (≈ 0.377 µM). Also, the IC50 – broadly, the concentration that inhibits the measured activity by half – in test [15] was greater than 50 µM; in test [16] it was 0.8 µM; in test [17], 3 µM.
